According to the RNAGym collection of RNA variant scans (doi:10.1126/science.aae0568):
Variants at the floor of the assay were thinned out.

B1: tRNA (parent)
chain: GUUCCGUUGGCGUAAUGGUAACGCGUCUCCCUCCUAAGGAGAAGACUGCGGGUUCGAGUCCCGUACGGAACG

Variants of: B1
Test: yeast fitness relative to wild type (ratio to wild type); higher = fitter; tRNA-Arg(CCU), competitive growth, 37 C, YPD
Summary of the method: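 Variants of the tRNA-Arg(CCU) gene were chemically synthesised with a 3% per-site mutation rate across 69 sites and placed at the native genomic locus in Saccharomyces cerevisiae. Six parallel replicates of the pooled strains were competed in YPD at 37°C for 24 hours, and gene amplicons from the start and end populations were read by 100-nucleotide paired-end sequencing. Darwinian fitness relative to wild type was derived from changes in genotype frequencies. Genotypes required ≥ 100 starting reads, and estimates < 0.5 were set to 0.5.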
GUUCCGCUGGCGUAAUGGUAACGCGUCUCCCUGCUAAGGAGAAGACUGCGGGUUCGAGCCCCGUACGGAACG gave a yeast fitness of 0.59.
GUUCCGCUGGCGUAAUGAUAACGCGUCUCUCUCAUAAGGAGAAGACUGCGGGUUCGAGUCCCGUACGGAACG gave a yeast fitness of at most 0.5.
GUUCCGCUGGCGUAAUGGUAACGCGUCUCCUGCCUAAGGAGAAGACUGCGGGUUCGAGUCCCGUACGGAACG showed a yeast fitness of 0.542.
Work on GUUCCGCUGGCGUAAUGGUAACGCGUCUCCCUCCUAAGGAGAAGACUGCGGGUUCGAGUCGCGUGCGGAACG yielded a yeast fitness of 0.57.
Work on GUUCCGCUGGCGUAAUGGUAACGCGUCUCCCUCCUAAGGAGAAGACUGCGGGUUCGAGUCGCGUCCGGAACG yielded a yeast fitness of at most 0.5.
GUUCCGCUGGCGUAAUGGUAACGCGUCUCCCUCUUAAGGAGAAGACUGCGGGUUAGAGUCCCGUGCGGAACG gave a yeast fitness of at most 0.5.
GUUCCGCUGGCGUAAUGGUAACGCGUCUCCCUCCUAAGGAGAAGACUGCGGGUUCGAGUCACGUACGGAACG showed a yeast fitness of 0.678.
Work on GUUCCGCUGGCGUAAUGGUAACGCGUCUCCCUUCUAAGGAGAAGACUGCGGGCUCGAGUCCCGUACGGAACG yielded a yeast fitness of 0.599.
GUUCCGCUGGCGUAAUGAUAAGGCGUCUCCCUCCUAAGGAGAAGACUGCGGGUUCGAGUCCUGUACGGAGCG gave a yeast fitness of at most 0.5.
In the case of GUUCCGCUGGCGUAAUGGUAACGCGUCUCCCUCCUAAGGAGAAGAUUGCGGGUUCGAGGCCCGUACUGAACG, the yeast fitness is reported as at most 0.5.
For GUUCCGCUGGCGUAAUGGUAACGCGUCUCCCUCGUAAGCAGGAGAGUGCGGGUUCGAGUCGCGUACGGAACG, the yeast fitness was 0.538.
GUUCCGCUGGCGUAAUGGUAACGCGUCUCCCUCCUAAGGAACAGACUGCCGGUUCGAGUCCCGUACUGAACG gave a yeast fitness of at most 0.5.
In the case of GUUCCGCUGGCGUAAUGGUAACGCGUCUCCCUCCUAAGGAGAAGACUGCGGGUUCGAGUCCUGUAGGGAACG, the yeast fitness is reported as at most 0.5.
In the case of GUUCCGCUGGCGUAAUGGUAACGCGUCUCCCUACUAAGGAGAAGACUGCGGGUUCGACUCCCGUACAGAACG, the yeast fitness is reported as 0.602.
Work on GUUCCGCUAGCGUAAUGGUAACGGGUCUCCCUCCUAAGGAGAAGUCUGAGGGAUCGAGUCCCGUACGGAACG yielded a yeast fitness of 0.681.
With GUUCCGCUGGCGUAAUGCUAACGCGUCUCCCUCCUAAGGAGAAGACUGCGGGUUCGAGGCCCGUACGGAACG the yeast fitness was at most 0.5.
With GUUCCGCUGACGUAAUGGUAACGCGUCUCGCUCCUACGGAGAAGACUGCGGGUUCGAGUCCCGUACGGAACG the yeast fitness was 0.554.
For GUUCCGCUGGCGUAAUGGUAACGCGUCUCCUUCCUAAGGAGAAGACUGCGGAUUCGAGUCCCGUACGGAACG, the yeast fitness was at most 0.5.
With GUUCCGCUGGCGUAAUGGUAACGCAUCUCCCUCCUAAGGAGAAGACUGCGGGUUAGAGUCCCGUACGGAACG the yeast fitness was at most 0.5.
For GUUCCGCUGGCGUAAUGGUAACGCGUCUCCGUCCUAAGGAGAAGACUGCGGGUUCGAGUCCCGUUCGGAACG, the yeast fitness was 0.664.
In the case of GUUCCGCUCGCGUAAUGGUGACGCGUCUCCCUCCUAAGGAAAAGACUGCGGGUUCGAGUCCCGUACGGAACG, the yeast fitness is reported as at most 0.5.
GUUCCGCUGGCCUAAUGGUAACGCGUCUCCCACCUAAGAAGAAGACUGGGGGUUCGAGUCCCGUACGGAACG gave a yeast fitness of 0.602.
For GUUCCGCUGGCGUAAUGGUAACGCCUCUCGCUUCUAAGGAGAAGGCGGCCGGUUCGAGUCCCAUACGGAACG, the yeast fitness was at most 0.5.
For GUUCCGCUGGCGUAAUGGUAACGCGUCUCCCUUCUAAGGAGAAGACUGUGGGCUCGAGUCCCGUACGGAACG, the yeast fitness was 0.539.
In the case of GUUCCGCUGGCGUAAUGGUAACGCGUCUCCCUGCUAAGGAGAAGACUGCGGGUUCGAGUCCCGUACGGAGCG, the yeast fitness is reported as 0.57.
Work on GUUCCGCUGGCGUAAUGGUAACGCGUCUCCGUCUUAAGGAGAAGACUGCGGGUUUGAAUCUCGUACGCAACG yielded a yeast fitness of at most 0.5.
In the case of GUUCCGCUGGCGUAAUGGUAACGCGUCUCCCUCCUAAGGAGAAGACUGUGGGUUAGAGUCCCGUACGGAACG, the yeast fitness is reported as at most 0.5.
For GUUCCGCUGGCGUAAUGGUAACGCGUCUCCCUCCUAAGGAACAGACUGCCGGUUCGAGUCCCAUACGGAGCG, the yeast fitness was 0.555.
Work on GUUCCGCUGACGUAAUGGUAACGGGUCUCCCUCUUAAGGAGAUGACUGCGGGUUCGAGUCCCGUACGGAACG yielded a yeast fitness of at most 0.5.
GUUCCGCUGGCGUAAUGGUAACGCCUCUCCCUCCUAAGGAGGAGACUGCGGGUUCGAGUCCCGUACGGAACG showed a yeast fitness of 0.567.
Variant GUUCCGCUGGCGUAAUGAUAAGGCGUCUCCCUCCUAAGGAGAAGACUGCGGGUUCGAGUCCCGUACGGAACG has a yeast fitness of 0.586.
GUUCCGCUGGCGUAAUGGUAACGCGUCUCCUUCCUUAGGAGACGACUGCGGGUUGGAGUCCCGUACGGAACG showed a yeast fitness of 0.539.
GUUCCGCUGGCGUAAUGGUAACGCGUCUCCCUCUUAAGGAGAAGACUGCGGGUUCGAGUCCCGUACGGAACG gave a yeast fitness of 0.699.
With GUUCCGCUGGCGUAAUGGUAACGCGUCUCCCUACUAAGGAGAAGACUGAGGGUUCGAGUCCCGUACGGAACG the yeast fitness was at most 0.5.
GUUCCGCUGACGUAAUGGAAACGCGUCUCCCUCCUAAGGAGAACACUGCGGGUUCGAGUCCCGUACCGAACG gave a yeast fitness of at most 0.5.
Work on GUUCCGCUGGCGUAAUGGUAACGCGUCUCCCUCCUAAGGAGAAGACUGCGGGUUCGAGUGCCGUACGGAACG yielded a yeast fitness of 0.583.
For GUUCCGCUGGCGUAAUGGUAACGCGUCUCCCUCCUAAGGAGAAGACUGCGGGUUCGAGUACCGUACGGAACG, the yeast fitness was 0.674.
GUUCCGCUGGCGUAAUGGUAACGCGUCUCCCUCCUAAGGAGAAGACUGCGGGUUCGAGUUCCGUACGGAACG gave a yeast fitness of 0.785.
